Data on 2 molecules can be found in ChEMBL document CHEMBL1629705, “PSI-7851, a pronucleotide of beta-D-2'-deoxy-2'-fluoro-2'-C-methyluridine monophosphate, is a potent and pan-genotype inhibitor of hepatitis C virus replication” (Antimicrob Agents Chemother, 2010).

SMILES strings stand for the structures. Calls of active or inactive are those of the source. The calls are words filed in the database; no cut-off is given here. Bounds are passed on as bounds.

Data set [1] addresses T1, DNA polymerase alpha catalytic subunit (Homo sapiens, UniProt P09884).
T1 sequence (P09884 whole entry): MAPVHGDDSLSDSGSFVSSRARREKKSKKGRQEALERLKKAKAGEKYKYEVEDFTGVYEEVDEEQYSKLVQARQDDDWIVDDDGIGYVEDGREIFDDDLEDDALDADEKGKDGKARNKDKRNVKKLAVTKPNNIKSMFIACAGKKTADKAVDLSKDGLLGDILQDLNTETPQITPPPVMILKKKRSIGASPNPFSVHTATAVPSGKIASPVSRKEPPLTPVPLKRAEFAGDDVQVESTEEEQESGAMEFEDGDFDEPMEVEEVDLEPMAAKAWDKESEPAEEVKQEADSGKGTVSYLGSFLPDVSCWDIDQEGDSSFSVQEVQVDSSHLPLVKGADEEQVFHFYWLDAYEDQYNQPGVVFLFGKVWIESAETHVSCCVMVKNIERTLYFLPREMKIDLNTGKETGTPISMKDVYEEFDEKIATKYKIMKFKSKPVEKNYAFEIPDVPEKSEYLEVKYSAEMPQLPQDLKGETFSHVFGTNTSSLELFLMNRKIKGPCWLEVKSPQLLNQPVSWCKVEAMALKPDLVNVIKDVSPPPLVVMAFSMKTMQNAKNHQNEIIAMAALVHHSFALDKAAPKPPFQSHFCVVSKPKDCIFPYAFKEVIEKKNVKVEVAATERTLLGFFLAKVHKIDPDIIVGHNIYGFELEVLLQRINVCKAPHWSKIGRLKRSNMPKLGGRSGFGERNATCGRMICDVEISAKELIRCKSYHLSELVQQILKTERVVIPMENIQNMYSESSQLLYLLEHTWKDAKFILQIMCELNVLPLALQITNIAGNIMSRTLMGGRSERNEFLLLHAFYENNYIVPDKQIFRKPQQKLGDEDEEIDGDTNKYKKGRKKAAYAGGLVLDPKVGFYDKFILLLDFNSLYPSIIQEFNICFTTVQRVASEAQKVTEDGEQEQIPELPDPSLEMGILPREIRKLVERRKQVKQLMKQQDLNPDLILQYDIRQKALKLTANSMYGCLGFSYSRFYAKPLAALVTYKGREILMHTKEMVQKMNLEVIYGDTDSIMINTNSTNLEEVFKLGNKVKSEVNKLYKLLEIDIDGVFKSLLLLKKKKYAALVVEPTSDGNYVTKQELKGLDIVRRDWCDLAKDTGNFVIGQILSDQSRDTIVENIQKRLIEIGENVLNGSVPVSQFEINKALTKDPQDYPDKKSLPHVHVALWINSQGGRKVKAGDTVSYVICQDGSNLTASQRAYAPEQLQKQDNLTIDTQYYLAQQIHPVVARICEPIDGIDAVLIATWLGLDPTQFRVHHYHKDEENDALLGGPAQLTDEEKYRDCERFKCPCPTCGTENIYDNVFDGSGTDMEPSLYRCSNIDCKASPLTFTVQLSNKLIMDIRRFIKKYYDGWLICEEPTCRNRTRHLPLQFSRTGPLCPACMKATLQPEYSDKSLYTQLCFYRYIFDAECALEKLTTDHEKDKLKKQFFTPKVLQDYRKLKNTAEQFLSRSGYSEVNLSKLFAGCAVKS
The data set is described as follows: Inhibition of human DNA polymerase alpha assessed as incorporation of [alpha-32P]dCTP up to 1mM preincubated for 30 mins by whatman DE81 paper binding assay. In outline:
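Human DNA polymerase α (20 μg/ml) or γ (50 μg/ml) in 50 mM Tris pH 7.5, 50 mM NaCl, activated calf thymus DNA, 20 μM each dNTP, [α-32P]dCTP, 5 mM MgCl2. Nucleotide inhibitor up to 1 mM. 37°C, quenched with EDTA at 30 min. Product measured by DE81 paper binding; IC50 by nonlinear fit.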

The nature of data set [2]: Inhibition of Hepatitis C virus genotype 4a recombinant NS5B polymerase after 3 hrs by phosphor imaging. Further details: species or system Hepatitis C virus subtype 4a. The gist of the method: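 C-terminal Δ21-truncated NS5B: 1b Con1 and 2a JFH-1 expressed in E. coli; 3a and 4a cloned from patient serum. Mix: 1 μM each NTP, [α-32P]UTP, 20 ng/μl genotype 1b(−) IRES RNA template, 40 ng/μl enzyme, 1 mM MgCl2, 0.75 mM MnCl2, 2 mM DTT, 50 mM HEPES pH 7.5. Run at 27°C: 30 min (1b, 2a) or 3 h (3a, 4a). EDTA quench, products on membrane read by phosphorimager. Duplicates; IC50 calculated.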

For data set [3], the system named is Hepatitis C virus. The data set is described as follows: Antiviral activity against Hepatitis C virus harboring NS5B polymerase S96T mutant gene infected in human lunet cells by luciferase-based replicon assay. Format: functional, Hepacivirus hominis. In outline:
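ET-lunet cells with the ET genotype 1b replicon, wild-type or S96T/N142T (ET replicon with these mutations electroporated into Lunet cells, selected in 0.2 mg/ml G418). 3,000 cells/well, 4 days with serially diluted compound. Firefly luciferase luminescence read-out; EC90 from dose–response.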
Background: In antiviral work, replicon cells carry a viral genome segment that copies itself.

For data set [4], the target named is DNA-directed RNA polymerase II subunit RPB1 (Homo sapiens, UniProt P24928). Nature of the data set: Inhibition of human RNA polymerase at 2 uM.
Data set [5] relates to Hepatitis C virus. The data set is described as follows: Antiviral activity against Hepatitis C virus JFH1 assessed as viral RNA level by quantitative real-time PCR. It counts as functional, organism-based, Hepacivirus hominis. The note with it: JFH-1.
Data set [6] relates to Hepatitis C virus. The data set is described as follows: Antiviral activity against Hepatitis C virus assessed as log reduction in viral RNA at 1 uM after 3 weeks. It counts as functional, Hepacivirus hominis. The gist of the method:
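ET-lunet replicon cells seeded at 1 × 10^5/well without G418, treated at 0.1, 1 or 2 μM (final DMSO 0.5%). Passaged 1:3–1:4 every 3–4 days for 3 weeks with fresh compound. Then compound withdrawn and cells grown 3 more weeks in 0.25 mg/ml G418. HCV RNA by RT-PCR (ΔΔCt vs rRNA and DMSO controls, log change). Colonies fixed in formaldehyde and stained with crystal violet at 6 weeks.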

The subject of the next data set is Influenza A virus. Nature of the data set: Antiviral activity against Influenza A virus (A/Viet Nam/1203/2004(H5N1)) infected in HFF by neutral red assay. Format: functional, organism-based.
Data set [7] has as its system Hepatitis C virus. The data set is described as follows: Antiviral activity against Hepatitis C virus assessed as inhibition of viral rebound at 1 uM after 3 weeks in presence of G418. Format: functional, organism-based. The note with it: Hepacivirus hominis. The gist of the method: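 ET-lunet replicon cells, 1 × 10^5/well, no G418, with compound at 0.1, 1 or 2 μM (final DMSO 0.5%). Passaged 1:3 or 1:4 every 3–4 days for 3 weeks with fresh compound, then 3 more weeks with 0.25 mg/ml G418 and no inhibitor. HCV RNA by RT-PCR normalized to rRNA (ΔΔCt vs DMSO) at each passage. Crystal violet colony staining at 6 weeks.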

Data set [8] can be described thus: Cytotoxicity against human myeloid progenitor cells after 14 to 16 days by colony formation assay. It counts as cell-based. The gist of the method: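 Normal human bone marrow erythroid and myeloid progenitors, 2 × 10^4 cells per culture in methylcellulose with rh-SCF 50 ng/ml, rh-IL-3 10 ng/ml, rh-GM-CSF 10 ng/ml and rh-EPO 3 U/ml. Compound up to 50 μM, DMSO control 0.1%, 14–16 days.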

The IC50 is the midpoint of a concentration-inhibition curve. For the molecule `C[C@@]1(F)[C@H](O)[C@@H](COP(=O)(O)OP(=O)(O)OP(=O)(O)O)O[C@H]1n1ccc(=O)[nH]c1=O` [GS-461203], the values for the IC50 in data set [1] and in data set [2] were 550000 nM and 2600 nM, respectively.

A word on the EC90: it is the concentration needed for an effect of 90%. What is called EC50 is the concentration that produces a half-maximal response. Usually CC50 stands for the concentration at which the toxic effect on the cells reaches its halfway point. In the case of `CC(C)OC(=O)[C@H](C)NP(=O)(OC[C@H]1O[C@@H](n2ccc(=O)[nH]c2=O)[C@](C)(F)[C@@H]1O)Oc1ccccc1` (stereo not given in full), the EC90 came to 390 nM with Hepatitis C virus [3] and 520 nM with Hepatitis C virus [5]. In addition, the fold change (FC) in [4] worked out at 5. The EC50 with Hepatitis C virus [5] is 180 nM; with Influenza A virus, > 100000 nM. Besides, in the data set with Hepatitis C virus [6], the FC is given as 4. Besides, the inhibition result in the data set with Hepatitis C virus [7] was “Active”. Besides, the cytotoxic concentration (CC50) in data set [8] was > 50000 nM.
